Results reported in ChEMBL document CHEMBL3817796, “Discovery of Novel 15-Lipoxygenase Activators To Shift the Human Arachidonic Acid Metabolic Network toward Inflammation Resolution” (J Med Chem, 2016).

Tests used:
[1] = target: T1, Polyunsaturated fatty acid lipoxygenase ALOX15 (Homo sapiens) (UniProt P16050); test: Activation of wild-type His6-tagged human 15-LOX expressed in Escherichia coli Rosetta DE3 assessed as 15-HpETE formation at 40 uM pre-incubated for 1 min before arachidonic acid substrate addition by cell free assay
T1 sequence (whole entry): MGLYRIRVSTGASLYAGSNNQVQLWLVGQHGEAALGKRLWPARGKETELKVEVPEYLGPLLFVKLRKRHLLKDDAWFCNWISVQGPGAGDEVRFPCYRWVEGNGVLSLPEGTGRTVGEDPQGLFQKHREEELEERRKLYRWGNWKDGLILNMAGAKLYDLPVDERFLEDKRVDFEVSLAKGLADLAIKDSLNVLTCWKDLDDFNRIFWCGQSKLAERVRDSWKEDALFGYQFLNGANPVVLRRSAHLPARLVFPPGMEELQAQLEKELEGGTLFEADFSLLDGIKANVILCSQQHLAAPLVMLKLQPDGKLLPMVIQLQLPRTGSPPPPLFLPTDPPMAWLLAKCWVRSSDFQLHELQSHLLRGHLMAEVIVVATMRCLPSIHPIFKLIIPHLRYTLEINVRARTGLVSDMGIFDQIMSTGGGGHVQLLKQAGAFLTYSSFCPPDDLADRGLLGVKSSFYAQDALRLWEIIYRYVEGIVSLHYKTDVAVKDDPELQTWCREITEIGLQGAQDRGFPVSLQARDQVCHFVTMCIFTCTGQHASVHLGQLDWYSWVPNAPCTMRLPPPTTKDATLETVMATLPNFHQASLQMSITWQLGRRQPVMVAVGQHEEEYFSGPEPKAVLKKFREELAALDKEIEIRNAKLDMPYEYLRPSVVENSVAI

[2] = target: T2, Polyunsaturated fatty acid lipoxygenase ALOX15 (Homo sapiens, UniProt P16050); test: Binding affinity to wild-type His6-tagged human 15-LOX expressed in Escherichia coli Rosetta DE3 by SPR assay
T2 sequence (P16050 whole entry): T1 sequence (whole entry)
How it was run: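 15-LOX amine-coupled to a CM5 chip at 800 RU, 25 °C, in PBS-P pH 7.4. Compound concentrations in 5% DMSO injected serially; regenerated by buffer washing. KD from Hill fit of response units.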

| %max [1] | Kd [2] | Structure (SMILES) |
| --- | --- | --- |
| 61% | 15.3 µM | C[n+]1cn(/N=C/c2ccccc2)c2ccccc21 |
| 84% | 4.4 µM | c1cc2c3c(cccc3c1)-c1n[n+]3cc4ccccn4c3cc1-2 |
